In ChEMBL document CHEMBL3124924, “Bifunctional ethyl 2-amino-4-methylthiazole-5-carboxylate derivatives: synthesis and in vitro biological evaluation as antimicrobial and anticancer agents” (2014):
Values after ≈ are worked out from the molar mass of the structure shown. Active and inactive are the calls of the source. The rule behind the calls is not given here.

Assays:
Candida albicans [1] = test: Antifungal activity against Candida albicans ATCC 10231 assessed as growth inhibition at 1 mg/mL after 48 hrs by agar-cup diffusion method; assay type: functional; settings: ATCC 10231, 48 h, read-out: DIZ
In short: (§1)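 Agar-cup diffusion: 1 mL of 6 h broth culture seeded per 100 mL molten sterile agar at 45 °C and poured into plates. 8 mm cups cut, each filled with 0.1 mL of 1 mg/mL test solution. Incubated 37 °C for 24 h, 48 h for C. albicans. DMSO control per organism. Inhibition zone diameter in mm, mean of three measurements.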

Escherichia coli [2] = test: Antibacterial activity against Escherichia coli ATCC 25922 assessed as growth inhibition at 1 mg/mL after 24 hrs by agar-cup diffusion method; assay type: functional; settings: ATCC 25922, 24 h, read-out: DIZ; in short: as §1
Bacillus spizizenii [3] = test: Antibacterial activity against Bacillus subtilis ATCC 6633 assessed as growth inhibition at 1 mg/mL after 24 hrs by agar-cup diffusion method; assay type: functional; settings: ATCC 6633, 24 h, read-out: DIZ; in short: as §1
Aspergillus niger = test: Antifungal activity against Aspergillus niger assessed as growth inhibition at 1 mg/mL after 24 hrs by agar-cup diffusion method; assay type: functional, organism-based; in short: as §1
Candida albicans [4] = test: Fungicidal activity against Candida albicans ATCC 10231 after 18 hrs; assay type: functional; settings: ATCC 10231, 18 h
In short: (§2)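 Continuation of the broth-dilution MIC test. A loopful from each tube without visible growth spread on a quarter of a Mueller-Hinton agar plate and incubated 18 h. Lowest concentration giving no growth on subculture taken as the MBC.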

Candida albicans [5] = test: Antifungal activity against Candida albicans ATCC 10231 assessed as growth inhibition after 48 hrs by two-fold serial dilution assay; assay type: functional; settings: ATCC 10231, 48 h
In short: (§3)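 Twofold serial broth dilution run on compounds giving inhibition zones of 13 mm or more. Organisms pre-grown in suitable broth at 37 °C, 24 h for bacteria and 48 h for fungi. Dilution series 200, 100, 50, 25, 12.5, 6.25. Each 5 mL tube inoculated with 0.1 mL and incubated 37 °C for 48 h. Tubes scored for presence or absence of growth.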

Escherichia coli [6] = test: Bactericidal activity against Escherichia coli ATCC 25922 after 18 hrs; assay type: functional; settings: ATCC 25922, 18 h; in short: as §2
Escherichia coli [7] = test: Antibacterial activity against Escherichia coli ATCC 25922 assessed as growth inhibition after 48 hrs by two-fold serial dilution assay; assay type: functional; settings: ATCC 25922, 48 h; in short: as §3
Bacillus spizizenii [8] = test: Bactericidal activity against Bacillus subtilis ATCC 6633 after 18 hrs; assay type: functional; settings: ATCC 6633, 18 h; in short: as §2
Bacillus spizizenii [9] = test: Antibacterial activity against Bacillus subtilis ATCC 6633 assessed as growth inhibition after 48 hrs by two-fold serial dilution assay; assay type: functional; settings: ATCC 6633, 48 h; in short: as §3
Staphylococcus aureus [10] = test: Bactericidal activity against Staphylococcus aureus ATCC 6538 after 18 hrs; assay type: functional; settings: ATCC 6538, 18 h; in short: as §2
Staphylococcus aureus [11] = test: Antibacterial activity against Staphylococcus aureus ATCC 6538 assessed as growth inhibition after 48 hrs by two-fold serial dilution assay; assay type: functional; settings: ATCC 6538, 48 h; in short: as §3
Staphylococcus aureus [12] = test: Antibacterial activity against Staphylococcus aureus ATCC 6538 assessed as growth inhibition at 1 mg/mL after 24 hrs by agar-cup diffusion method; assay type: functional; settings: ATCC 6538, 24 h, read-out: DIZ; in short: as §1
Pseudomonas aeruginosa = test: Antibacterial activity against Pseudomonas aeruginosa ATCC 27853 assessed as growth inhibition at 1 mg/mL after 24 hrs by agar-cup diffusion method; assay type: functional; settings: ATCC 27853, 24 h, read-out: DIZ; in short: as §1
U-251 = test: Cytotoxicity against human U251 cells assessed as growth inhibition at 10 uM after 48 hrs by SRB assay; assay type: functional; settings: U-251, 48 h, read-out: GI
In short: (§4)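 NCI-60 one-dose primary screen run by the NCI Drug Evaluation Branch across the full 60-line panel. Single high-dose treatment with 48 h continuous drug exposure. Cell growth estimated by sulforhodamine B protein staining. Results given as percent growth of treated cells and expressed as percentage growth inhibition.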

SNB-75 = test: Cytotoxicity against human SNB75 cells assessed as growth inhibition at 10 uM after 48 hrs by SRB assay; assay type: functional; settings: SNB-75, 48 h, read-out: GI; in short: as §4
SF-268 = test: Cytotoxicity against human SF268 cells assessed as growth inhibition at 10 uM after 48 hrs by SRB assay; assay type: functional; settings: SF-268, 48 h, read-out: GI; in short: as §4
PC-3 = test: Cytotoxicity against human PC3 cells assessed as growth inhibition at 10 uM after 48 hrs by SRB assay; assay type: functional; settings: PC-3, 48 h, read-out: GI; in short: as §4
UACC-62 = test: Cytotoxicity against human UACC62 cells assessed as growth inhibition at 10 uM after 48 hrs by SRB assay; assay type: functional; settings: UACC-62, 48 h, read-out: GI; in short: as §4
SK-MEL-5 = test: Cytotoxicity against human SK-MEL-5 cells assessed as growth inhibition at 10 uM after 48 hrs by SRB assay; assay type: functional; settings: SK-MEL-5, 48 h, read-out: GI; in short: as §4
SK-MEL-2 = test: Cytotoxicity against human SK-MEL-2 cells assessed as growth inhibition at 10 uM after 48 hrs by SRB assay; assay type: functional; settings: SK-MEL-2, 48 h, read-out: GI; in short: as §4
LOX IMVI = test: Cytotoxicity against human LOXIMVI cells assessed as growth inhibition at 10 uM after 48 hrs by SRB assay; assay type: functional; settings: read-out: GI; in short: as §4
[13] = Cytotoxicity against human UO31 cells assessed as growth inhibition at 10 uM after 48 hrs by SRB assay; assay type: functional; settings: UO-31, 48 h, read-out: GI; in short: as §4
SN12C = test: Cytotoxicity against human SN12C cells assessed as growth inhibition at 10 uM after 48 hrs by SRB assay; assay type: functional; settings: read-out: GI; in short: as §4
A498 = test: Cytotoxicity against human A498 cells assessed as growth inhibition at 10 uM after 48 hrs by SRB assay; assay type: functional; settings: A498, 48 h, read-out: GI; in short: as §4
SR = test: Cytotoxicity against human SR cells assessed as growth inhibition at 10 uM after 48 hrs by SRB assay; assay type: functional; settings: read-out: GI; in short: as §4
RPMI-8226 = test: Cytotoxicity against human RPMI8226 cells assessed as growth inhibition at 10 uM after 48 hrs by SRB assay; assay type: functional; settings: RPMI-8226, 48 h, read-out: GI; in short: as §4
MOLT-4 = test: Cytotoxicity against human MOLT4 cells assessed as growth inhibition at 10 uM after 48 hrs by SRB assay; assay type: functional; settings: MOLT-4, 48 h, read-out: GI; in short: as §4
K562 = test: Cytotoxicity against human K562 cells assessed as growth inhibition at 10 uM after 48 hrs by SRB assay; assay type: functional; settings: K562, 48 h, read-out: GI; in short: as §4
CCRF-CEM = test: Cytotoxicity against human CCRF-CEM cells assessed as growth inhibition at 10 uM after 48 hrs by SRB assay; assay type: functional; settings: read-out: GI; in short: as §4
IGROV-1 = test: Cytotoxicity against human IGROV1 cells assessed as growth inhibition at 10 uM after 48 hrs by SRB assay; assay type: functional; settings: IGROV-1, 48 h, read-out: GI; in short: as §4
T47D = test: Cytotoxicity against human T47D cells assessed as growth inhibition at 10 uM after 48 hrs by SRB assay; assay type: functional; settings: read-out: GI; in short: as §4
MDA-MB-468 = test: Cytotoxicity against human MDA-MB-468 cells assessed as growth inhibition at 10 uM after 48 hrs by SRB assay; assay type: functional; settings: MDA-MB-468, 48 h, read-out: GI; in short: as §4
[14] = Cytotoxicity against human NCI-ADR-RES cells assessed as growth inhibition at 10 uM after 48 hrs by SRB assay; assay type: functional; settings: read-out: GI; in short: as §4
MCF7 = test: Cytotoxicity against human MCF7 cells assessed as growth inhibition at 10 uM after 48 hrs by SRB assay; assay type: functional; settings: MCF7, 48 h, read-out: GI; in short: as §4
[15] = Cytotoxicity against human Hs578T cells assessed as growth inhibition at 10 uM after 48 hrs by SRB assay; assay type: functional; settings: Hs-578T, read-out: GI; in short: as §4
SW-620 = test: Cytotoxicity against human SW620 cells assessed as growth inhibition at 10 uM after 48 hrs by SRB assay; assay type: functional; settings: SW-620, 48 h, read-out: GI; in short: as §4
HT-29 = test: Cytotoxicity against human HT-29 cells assessed as growth inhibition at 10 uM after 48 hrs by SRB assay; assay type: functional; settings: HT-29, 48 h, read-out: GI; in short: as §4
HCT-15 = test: Cytotoxicity against human HCT15 cells assessed as growth inhibition at 10 uM after 48 hrs by SRB assay; assay type: functional; settings: HCT-15, 48 h, read-out: GI; in short: as §4
HCT-116 = test: Cytotoxicity against human HCT116 cells assessed as growth inhibition at 10 uM after 48 hrs by SRB assay; assay type: functional; settings: HCT-116, 48 h, read-out: GI; in short: as §4
HCC 2998 = test: Cytotoxicity against human HCC2998 cells assessed as growth inhibition at 10 uM after 48 hrs by SRB assay; assay type: functional; settings: HCC 2998, 48 h, read-out: GI; in short: as §4
NCI-H522 = test: Cytotoxicity against human NCI-H522 cells assessed as growth inhibition at 10 uM after 48 hrs by SRB assay; assay type: functional; settings: NCI-H522, 48 h, read-out: GI; in short: as §4
NCI-H322M = test: Cytotoxicity against human NCI-H322M cells assessed as growth inhibition at 10 uM after 48 hrs by SRB assay; assay type: functional; settings: read-out: GI; in short: as §4
NCI-H226 = test: Cytotoxicity against human NCI-H226 cells assessed as growth inhibition at 10 uM after 48 hrs by SRB assay; assay type: functional; settings: NCI-H226, 48 h, read-out: GI; in short: as §4
HOP-92 = test: Cytotoxicity against human HOP92 cells assessed as growth inhibition at 10 uM after 48 hrs by SRB assay; assay type: functional; settings: HOP-92, 48 h, read-out: GI; in short: as §4

Compound: CCOC(=O)c1sc(NC(=O)C(F)(F)F)nc1C
- zone of inhibition at 1000 µg/mL (Candida albicans [1]): > 13 mm
- zone of inhibition at 1000 µg/mL (Escherichia coli [2]): > 13 mm
- zone of inhibition at 1000 µg/mL (Bacillus spizizenii [3]): > 13 mm
- growth inhibition (GI) (Aspergillus niger): inactive
- MFC (Candida albicans [4]): 100 µg/mL (≈ 354 µM)
- MIC (Candida albicans [5]): 100 µg/mL (≈ 354 µM)
- MBC (Escherichia coli [6]): 100 µg/mL (≈ 354 µM)
- MIC (Escherichia coli [7]): 100 µg/mL (≈ 354 µM)
- MBC (Bacillus spizizenii [8]): 100 µg/mL (≈ 354 µM)
- MIC (Bacillus spizizenii [9]): 100 µg/mL (≈ 354 µM)
- MBC (Staphylococcus aureus [10]): 100 µg/mL (≈ 354 µM)
- MIC (Staphylococcus aureus [11]): 100 µg/mL (≈ 354 µM)
- zone of inhibition at 1000 µg/mL (Staphylococcus aureus [12]): > 13 mm
- zone of inhibition at 1000 µg/mL (Pseudomonas aeruginosa): > 13 mm

Compound: Cc1nc(N)sc1C(=O)NCCO
- inhibition of growth at 10 µM (U-251): < 10%
- inhibition of growth at 10 µM (SNB-75): < 10%
- inhibition of growth at 10 µM (SF-268): 2.48%
- inhibition of growth at 10 µM (PC-3): < 10%
- inhibition of growth at 10 µM (UACC-62): 7.33%
- inhibition of growth at 10 µM (SK-MEL-5): < 10%
- inhibition of growth at 10 µM (SK-MEL-2): 87.4%
- inhibition of growth at 10 µM (LOX IMVI): < 10%
- inhibition of growth at 10 µM [13]: 20%
- inhibition of growth at 10 µM (SN12C): < 10%
- inhibition of growth at 10 µM (A498): < 10%
- inhibition of growth at 10 µM (SR): < 10%
- inhibition of growth at 10 µM (RPMI-8226): < 10%
- inhibition of growth at 10 µM (MOLT-4): < 10%
- inhibition of growth at 10 µM (K562): < 10%
- inhibition of growth at 10 µM (CCRF-CEM): 40%
- inhibition of growth at 10 µM (IGROV-1): < 10%
- inhibition of growth at 10 µM (T47D): < 10%
- inhibition of growth at 10 µM (MDA-MB-468): 3.17%
- inhibition of growth at 10 µM [14]: < 10%
- inhibition of growth at 10 µM (MCF7): 2.13%
- inhibition of growth at 10 µM [15]: < 10%
- inhibition of growth at 10 µM (SW-620): < 10%
- inhibition of growth at 10 µM (HT-29): < 10%
- inhibition of growth at 10 µM (HCT-15): < 10%
- inhibition of growth at 10 µM (HCT-116): 2.49%
- inhibition of growth at 10 µM (HCC 2998): < 10%
- inhibition of growth at 10 µM (NCI-H522): 65.4%
- inhibition of growth at 10 µM (NCI-H322M): < 10%
- inhibition of growth at 10 µM (NCI-H226): 3.91%
- inhibition of growth at 10 µM (HOP-92): 82.1%
